From ChEMBL document CHEMBL1629640, “Antimicrobial activities of jadomycin B and structurally related analogues” (2009)
In brackets after ≈: the same amount, converted by molar mass.

Legend:
Staphylococcus aureus [1] = assay: Antimicrobial activity against Staphylococcus aureus C622 by broth microdilution method; assay type: functional
Procedure, shortened: (§1)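 Preliminary MIC screen by twofold serial broth microdilution in Mueller-Hinton broth, 0.5% DMSO final, with a DMSO-only control. Overnight mid-log cultures were diluted 100-fold, grown 4 h, then diluted 10−6 and added to wells. Plates were incubated overnight and growth read visually. Inhibition was defined as growth ≤ half of control. Three replicates per strain.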

Pseudomonas aeruginosa [2] = assay: Antimicrobial activity against Pseudomonas aeruginosa H188 by broth microdilution method; assay type: functional
Procedure, shortened: (§2)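 Preliminary screen by broth microdilution. Jadomycins dissolved in 100% DMSO and diluted to a 2.56 mg ml−1 working stock in 5% DMSO. First well held 0.5% DMSO final, followed by twofold serial dilutions in broth. A DMSO-only control was included. Strains were grown in Mueller-Hinton broth to mid-log, diluted 100-fold, incubated 4 h, then diluted 10−6. Plates were incubated overnight and growth was read visually. MIC defined as growth ≤ half of control. Three replicates.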

Enterococcus faecalis = assay: Antimicrobial activity against Enterococcus faecalis C625 by broth microdilution method; assay type: functional; procedure, shortened: as §2
Staphylococcus aureus [3] = assay: Antimicrobial activity against methicillin-resistant Staphylococcus aureus C623 by broth microdilution method; assay type: functional; procedure, shortened: as §1
Staphylococcus aureus [4] = assay: Antimicrobial activity against Staphylococcus aureus Becker CP8 by broth microdilution method; assay type: functional; procedure, shortened: as §1
Staphylococcus aureus [5] = assay: Antimicrobial activity against Staphylococcus aureus 305 by broth microdilution method; assay type: functional; procedure, shortened: as §1
[6] = test system: Staphylococcus epidermidis; assay: Antimicrobial activity against Staphylococcus epidermidis isolate C621 by broth microdilution method; assay type: functional; procedure, shortened: as §2
Pseudomonas aeruginosa [7] = assay: Antimicrobial activity against Pseudomonas aeruginosa H187 by broth microdilution method; assay type: functional; procedure, shortened: as §2
[8] = test system: Staphylococcus epidermidis; assay: Antimicrobial activity against Staphylococcus epidermidis C960 by broth microdilution method; assay type: functional; procedure, shortened: as §2
Staphylococcus aureus [9] = assay: Antimicrobial activity against Staphylococcus aureus ATCC 55804 by broth microdilution method
Bacillus subtilis = assay: Antimicrobial activity against Bacillus subtilis C971 by broth microdilution method; assay type: functional; procedure, shortened: as §2
[10] = test system: Staphylococcus epidermidis; assay: Antimicrobial activity against Staphylococcus epidermidis C960 by CLSI method; assay type: functional
Staphylococcus aureus [11] = assay: Antimicrobial activity against methicillin-resistant Staphylococcus aureus C623 by CLSI method; assay type: functional
Procedure, shortened: (§3)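 MIC by CLSI broth microdilution in cation-adjusted Mueller-Hinton broth at 5 × 10^5 CFU ml−1 final (5 × 10^4 CFU/well).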

Staphylococcus aureus [12] = assay: Antimicrobial activity against Staphylococcus aureus 305 by CLSI method; assay type: functional; procedure, shortened: as §3

Row | Structure (SMILES) | MIC (Staphylococcus aureus [1]) [µg/mL] | MIC (Pseudomonas aeruginosa [2]) [µg/mL] | MIC (Enterococcus faecalis) [µg/mL] | MIC (Staphylococcus aureus [3]) [µg/mL] | MIC (Staphylococcus aureus [4]) [µg/mL] | MIC (Staphylococcus aureus [5]) [µg/mL] | MIC [6] [µg/mL] | MIC (Pseudomonas aeruginosa [7]) [µg/mL] | MIC [8] [µg/mL] | MIC (Staphylococcus aureus [9]) [µg/mL] | MIC (Bacillus subtilis) [µg/mL] | MIC [10] [µg/mL] | MIC (Staphylococcus aureus [11]) [µg/mL] | MIC (Staphylococcus aureus [12]) [µg/mL]
1 | CC[C@H]1OC(=O)[C@H](C)[C@@H](O[C@H]2C[C@@](C)(OC)[C@@H](O)[C@H](C)O2)[C@H](C)[C@@H](O[C@@H]2O[C@H](C)C[C@H](N(C)C)[C@H]2O)[C@](C)(O)C[C@@H](C)C(=O)[C@H](C)[C@@H](O)[C@]1(C)O [ERYTHROMYCIN] | < 1 | > 2 | 1 (≈ 1.36 µM) | > 128 | < 0.25 | < 0.25 | < 0.125 | > 2 | < 0.125 | < 0.25 | < 0.125 | – | – | –
2 | Cc1cc(O)c2c(c1)[C@@H]1OC(=O)[C@@H]([C@H](C)O)N1C1=C2C(=O)c2cccc(O[C@H]3C[C@@H](O)[C@@H](O)[C@H](C)O3)c2C1=O [JADOMYCIN DT] | 16 (≈ 29.8 µM) | > 128 | > 128 | 16 (≈ 29.8 µM) | 32 (≈ 59.5 µM) | 32 (≈ 59.5 µM) | 8 (≈ 14.9 µM) | > 128 | 2 (≈ 3.72 µM) | 64 (≈ 119 µM) | 64 (≈ 119 µM) | 4 (≈ 7.44 µM) | 32 (≈ 59.5 µM) | 32 (≈ 59.5 µM)
3 | Cc1cc(O)c2c(c1)[C@@H]1OC(=O)[C@H](Cc3ccc(O)cc3)N1C1=C2C(=O)c2cccc(O[C@H]3C[C@@H](O)[C@@H](O)[C@H](C)O3)c2C1=O [JADOMYCIN Y] | 8 (≈ 13.3 µM) | > 128 | > 128 | 8 (≈ 13.3 µM) | 4 (≈ 6.67 µM) | 4 (≈ 6.67 µM) | 2 (≈ 3.34 µM) | > 128 | < 1 | 16 (≈ 26.7 µM) | 8 (≈ 13.3 µM) | – | – | –
4 | CC[C@H](C)[C@H]1C(=O)O[C@H]2c3cc(C)cc(O)c3C3=C(C(=O)c4c(O[C@H]5C[C@@H](O)[C@@H](O)[C@H](C)O5)cccc4C3=O)N12 [JADOMYCIN B] | 2 (≈ 3.64 µM) | > 128 | 32 (≈ 58.2 µM) | < 1 | 2 (≈ 3.64 µM) | < 1 | < 1 | > 128 | < 1 | 4 (≈ 7.28 µM) | 4 (≈ 7.28 µM) | 0.5 (≈ 0.91 µM) | 8 (≈ 14.6 µM) | 4 (≈ 7.28 µM)
5 | Cc1cc(O)c2c(c1)[C@@H]1NC(=O)C[C@@H](C(=O)O)N1C1=C2C(=O)c2cccc(O[C@H]3C[C@@H](O)[C@@H](O)[C@H](C)O3)c2C1=O [JADOMYCIN N] | 32 (≈ 58.1 µM) | > 128 | > 128 | 16 (≈ 29.1 µM) | 16 (≈ 29.1 µM) | 8 (≈ 14.5 µM) | 8 (≈ 14.5 µM) | > 128 | < 1 | 32 (≈ 58.1 µM) | 32 (≈ 58.1 µM) | 16 (≈ 29.1 µM) | 128 (≈ 233 µM) | > 128
6 | Cc1cc(O)c2c(c1)[C@@H]1OC(=O)[C@H](CC(C)C)N1C1=C2C(=O)c2cccc(O[C@H]3C[C@@H](O)[C@@H](O)[C@H](C)O3)c2C1=O [JADOMYCIN L] | < 1 | > 128 | > 128 | < 1 | 8 (≈ 14.6 µM) | 8 (≈ 14.6 µM) | 4 (≈ 7.28 µM) | > 128 | < 1 | 16 (≈ 29.1 µM) | 16 (≈ 29.1 µM) | 0.5 (≈ 0.91 µM) | 8 (≈ 14.6 µM) | 8 (≈ 14.6 µM)
